Experimental data taken from ChEMBL document CHEMBL4428115, “Molecular docking studies, biological and toxicity evaluation of dihydroisoquinoline derivatives as potential anticancer agents” (Bioorg Med Chem, 2016).
Active and inactive are the calls of the source. The calls are words filed in the database; no cut-off is given here.

How the values were obtained:
[1] = Selectivity index, ratio of IC50 for mouse BALB/3T3 cells to IC50 for human LoVo/DX cells; type: toxicity; conditions: BALB/3T3 cells versus LoVo/DX cells, read-out: Ratio IC50
HL60/MX2 = experiment: Antiproliferative activity against human HL60/MX2 cells after 72 hrs by MTT assay; type: functional, cell-based; conditions: HL60/MX2, 72 h
Outline: (§1)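 Leukemia cells seeded at 1 × 10^4 per well 24 h before adding compounds (0.01–1000 µg/mL from DMSO stock), exposed 72 h. MTT (5 mg/mL stock) added for 4 h, then DMF/SDS lysis mixture; absorbance at 570 nm read after 24 h. Triplicates per experiment, 3–5 repeats; IC50 calculated per experiment, reported as mean ± SD.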

PC-3 = experiment: Antiproliferative activity against human PC3 cells; type: functional, cell-based
[2] = Selectivity index, ratio of IC50 for mouse BALB/3T3 cells to IC50 for human HL60 cells; type: toxicity; conditions: BALB/3T3 cells versus HL60 cells, read-out: Ratio IC50
Outline: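 Ratio of the BALB/3T3 IC50 to the HL-60 or HL-60/MX2 IC50. Cells were plated at 1 × 10^4 per well 24 h before dosing and exposed for 72 h to 0.01–1000 µg/mL from DMSO stock. BALB/3T3 was read by SRB (TCA fix, 540 nm) and the leukemia lines by MTT (4 h, SDS/DMF lysis, 570 nm). Triplicates; 3–5 experiments.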

HL-60 [3] = experiment: Induction of autophagy in human HL60 cells assessed as accumulation of LC3b-2 at 1 ug/ml after 72 hrs by Western-blot analysis; type: functional, cell-based
Outline: (§2)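 HL-60 (2 × 10^5 cells/mL) treated 72 h at 1 µg/mL with DMSO control, then lysed in RIPA buffer with protease/phosphatase inhibitors. 100 µg protein resolved on 4–20% gels and transferred to nitrocellulose. Probed with rabbit primary antibody, fluorescein-linked anti-rabbit secondary, then anti-fluorescein–alkaline phosphatase with ECF substrate; fluorescence scanned. Densitometry normalized to actin, reported as fold change versus control.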

CEM/C2 = experiment: Antiproliferative activity against human CEM/C2 cells; type: functional, cell-based
[4] = Acute toxicity in New Zealand albino rabbit assessed as conjunctiva at 0.068 g applied to conjunctival sac of eye measured 1 to 72 hrs post dose; set-up: species or system Oryctolagus cuniculus; conditions: in vivo, topical_or_ocular
LNCaP = experiment: Antiproliferative activity against human LNCAP cells; type: functional, cell-based
HL-60 [5] = experiment: Decrease in mitochondrial membrane potential in human HL60 cells at 3 ug/ml after 24 hrs using JC-1 staining based flow cytometry relative to control; type: functional, cell-based
Outline: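 HL-60 treated 24 h at 3 µg/mL alongside DMSO control; […] for 24 h served as the low-potential control. Cells stained with JC-1 at 10 µg/mL final for 30 min at 37°C in the dark, washed, and analysed by flow cytometry (red aggregates vs green monomers). Three independent experiments, mean ± SD.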

[6] = Selectivity index, ratio of IC50 for mouse BALB/3T3 cells to IC50 for human PC3 cells; type: toxicity; conditions: BALB/3T3 cells versus PC3 cells, read-out: Ratio IC50
[7] = Selectivity index, ratio of IC50 for mouse BALB/3T3 cells to IC50 for human HCV29T cells; type: toxicity; conditions: BALB/3T3 cells versus HCV29T cells, read-out: Ratio IC50
Jurkat = experiment: Antiproliferative activity against human Jurkat cells; type: functional, cell-based
[8] = Selectivity index, ratio of IC50 for mouse BALB/3T3 cells to IC50 for human A549 cells
[9] = Antioxidant activity assessed as ABTS free radical scavenging activity; type: functional
HL-60 [10] = experiment: Effect on Bcl-2 expression in human HL60 cells at 1 ug/ml after 72 hrs by Western-blot analysis; type: functional, cell-based; outline: as §2
HL-60 [11] = experiment: Induction of apoptosis in human HL60 cells assessed as increase in late apoptotic cells at 3 ug/ml after 72 hrs by APC-Annexin V/propidium iodide staining based flow cytometry relative to control; type: functional, cell-based
Outline: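 HL-60 (2 × 10^5 cells/mL, seeded 24 h before) treated 72 h at 3 µg/mL alongside a DMSO control. Cells suspended in APC-Annexin V in HEPES binding buffer pH 7.4 with 1.8 mM CaCl2, 15 min dark at rt, then PI at 0.1 mg/mL final. Flow cytometry: PI+/Annexin+ counted as late apoptotic/necrotic. Three experiments, mean ± SD, p≤0.05 versus control.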

[12] = Acute toxicity in Balbc/cmdb mouse assessed as clinical signs at 300 mg/kg, po administered as single dose in first stage of experiment measured for 14 days; type: organism-based; conditions: in vivo, 336 h
Outline: (§3)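 Acute toxic class method per OECD Guideline 423 / EU Method B.1 tris, run in three stages of three female Balbc/cmdb mice each. Fasted about 3 h, then given a single dose by metal stomach tube in DMSO at 0.5 mL/100 g bw. Stage doses were 300, 2000, then 2000 mg/kg bw. General and detailed clinical observations daily for 14 days; body weights recorded.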

HL-60 [13] = experiment: Antiproliferative activity against human HL60 cells after 72 hrs by MTT assay; type: functional, cell-based; conditions: HL-60, 72 h; outline: as §1
LoVo = experiment: Antiproliferative activity against human LoVo cells; type: functional, cell-based
[14] = Selectivity index, ratio of IC50 for human MCF10 cells to IC50 for human HL60 cells; type: toxicity; conditions: MCF10 cells versus HL60 cells, read-out: Ratio IC50
Outline: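 Selectivity index is the ratio of the IC50 for the normal line to the IC50 for the cancer line. Both IC50 values come from 72 h antiproliferative assays: SRB for adherent cells, MTT for HL-60.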

A549 = experiment: Antiproliferative activity against human A549 cells; type: functional, cell-based
MV4-11 = experiment: Antiproliferative activity against human MV411 cells; type: functional, cell-based
[15] = Selectivity index, ratio of IC50 for mouse BALB/3T3 cells to IC50 for human CCRF-CEM cells; type: toxicity; conditions: BALB/3T3 cells versus CCRF-CEM cells, read-out: Ratio IC50
CCRF-CEM = experiment: Antiproliferative activity against human CCRF-CEM cells; type: functional, cell-based
[16] = Acute toxicity in Balbc/cmdb mouse assessed as clinical signs at 300 mg/kg, po administered as single dose in first stage of experiment measured immediately post dose; type: organism-based; conditions: in vivo; outline: as §3
[17] = Acute toxicity in Balbc/cmdb mouse assessed as clinical signs at 2000 mg/kg, po administered as single dose in third stage of experiment measured immediately post dose; type: organism-based; conditions: in vivo; outline: as §3
HT-29 = experiment: Antiproliferative activity against human HT-29 cells at 290 uM; type: functional, cell-based
[18] = Acute toxicity in Balbc/cmdb mouse assessed as clinical signs at 2000 mg/kg, po administered as single dose in second stage of experiment measured immediately post dose; type: organism-based; conditions: in vivo; outline: as §3
[19] = Acute toxicity in Balbc/cmdb mouse assessed as clinical signs at 2000 mg/kg, po administered as single dose in second stage of experiment measured for 14 days; type: organism-based; conditions: in vivo, 336 h; outline: as §3

`CCOC(=O)C1(C(=O)OCC)Cc2cc(OCc3ccccc3)cc(OCc3ccccc3)c2C=N1` gave a selectivity ratio [1] of 8.8, an IC50 (HL60/MX2) of 5.1 µM and an IC50 (PC-3) of 4.2 µM. For the same molecule, the selectivity ratio [2] was 5.8, the Activity (HL-60 [3]) was “inactive” and the IC50 (CEM/C2) was 0.4 µM. The Activity [4] was “Non-Toxic”, the IC50 (LNCaP) was 3.3 µM and the Activity (HL-60 [5]) was “Active”. The selectivity ratio [6] was 8.5, the selectivity ratio [7] was 4.1 and the IC50 (Jurkat) was 14.4 µM. For the same molecule, the “Ratio IC50” value [8] was 2.7, the Activity [9] was “inactive” and the Activity (HL-60 [10]) was “inactive”. The Activity (HL-60 [11]) was “Active”, the Activity [12] was “Non-Toxic” and the IC50 (HL-60 [13]) was 6.2 µM. It also gave an IC50 (LoVo) of 1.1 µM, a selectivity ratio [14] of 4 to 8 and an IC50 (A549) of 13.1 µM. It also gave an IC50 (MV4-11) of 64.4 µM, a selectivity ratio [15] of 51.3 and an IC50 (CCRF-CEM) of 0.7 µM. The Activity [16] was “Toxic”, the Activity [17] was “Toxic” and the “growth inhibition (GI)” value (HT-29) was “inactive”. The Activity [18] was “Toxic” and the Activity [19] was “Non-Toxic”.
